In ChEMBL document CHEMBL1143104, “Identification and characterization of pyrrolidine diastereoisomers as potent functional agonists and antagonists of the human melanocortin-4 receptor” (Bioorg Med Chem Lett, 2008):

Experiments:
[1] = target: T1, Melanocortin receptor 4 (Homo sapiens, UniProt P32245); assay: Displacement of [125I]NDP-MSH from human MC4 receptor expressed in HEK293 cells; format: cell-based
How it was run: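 HEK293 cells expressing human MC4R, radioligand competition binding with [125I]-NDP-MSH. Ki values are the average of two or more independent measurements.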

[2] = target: T1, Melanocortin receptor 4; assay: Agonist activity at human MC4 receptor expressed in CHO cells assessed as accumulation of cAMP production; format: functional, cell-based
How it was run: (§1)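 CHO cells transfected with human MC4R were stimulated by compound and accumulated cAMP was measured by ELISA. Intrinsic activity is expressed relative to α-MSH. Representative experiments were run 2–8 times.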

[3] = target: T1, Melanocortin receptor 4; assay: Intrinsic activity at human MC4 receptor expressed in CHO cells assessed as accumulation of cAMP production relative to alphaMSH; format: functional, cell-based; how it was run: as §1
[4] = target: Melanocortin receptor 3 (Homo sapiens, UniProt P41968); assay: Binding affinity to MC3R
Chain of Melanocortin receptor 3 (P41968 whole entry): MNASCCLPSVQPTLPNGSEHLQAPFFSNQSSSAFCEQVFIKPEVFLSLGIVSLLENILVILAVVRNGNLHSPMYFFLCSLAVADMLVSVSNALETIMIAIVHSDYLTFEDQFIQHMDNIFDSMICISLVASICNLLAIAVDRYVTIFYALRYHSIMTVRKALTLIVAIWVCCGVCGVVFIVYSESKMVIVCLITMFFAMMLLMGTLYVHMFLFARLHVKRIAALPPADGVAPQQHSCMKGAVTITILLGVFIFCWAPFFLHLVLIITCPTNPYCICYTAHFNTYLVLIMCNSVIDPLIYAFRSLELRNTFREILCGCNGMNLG

[5] = target: Melanocortin receptor 5 (Homo sapiens, UniProt P33032); assay: Binding affinity to MC5R
Chain of Melanocortin receptor 5 (P33032 whole entry): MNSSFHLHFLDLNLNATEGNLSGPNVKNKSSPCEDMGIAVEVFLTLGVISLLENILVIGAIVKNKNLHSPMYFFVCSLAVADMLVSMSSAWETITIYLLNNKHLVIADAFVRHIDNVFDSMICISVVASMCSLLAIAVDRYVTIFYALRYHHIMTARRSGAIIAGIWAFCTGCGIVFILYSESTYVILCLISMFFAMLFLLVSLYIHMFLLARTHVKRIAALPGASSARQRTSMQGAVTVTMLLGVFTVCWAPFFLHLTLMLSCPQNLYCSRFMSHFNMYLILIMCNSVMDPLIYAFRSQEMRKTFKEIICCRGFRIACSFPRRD

[6] = Clearance in rat at 2.5 mg/kg, iv; format: ADME, organism-based; parameters: dose 2.5 mg/kg, route intravenous; conditions: in vivo
How it was run: (§2)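 Rat pharmacokinetics: single 2.5 mg/kg iv injection and separately 10 mg/kg oral gavage. Plasma CL, Vd, t1/2, AUC, Cmax, Tmax and oral bioavailability were derived. Whole-brain concentration was measured at 1 and 4 h after oral dosing and expressed as a brain/plasma ratio. Values are the average of three animals.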

[7] = Volume of distribution in rat in rat at 2.5 mg/kg, iv; format: ADME, organism-based; parameters: dose 2.5 mg/kg, route intravenous; conditions: in vivo; how it was run: as §2
[8] = Half life in rat at 2.5 mg/kg, iv; format: ADME, organism-based; parameters: dose 2.5 mg/kg, route intravenous; conditions: in vivo; how it was run: as §2
[9] = AUC in rat at 2.5 mg/kg, iv; format: ADME, organism-based; parameters: dose 2.5 mg/kg, route intravenous; conditions: plasma; how it was run: as §2
[10] = Cmax in rat at 10 mg/kg, po; format: ADME, organism-based; parameters: dose 10 mg/kg, route oral; conditions: in vivo; how it was run: as §2
[11] = Tmax in rat at 10 mg/kg, po; format: ADME, organism-based; parameters: dose 10 mg/kg, route oral; conditions: in vivo; how it was run: as §2
[12] = AUC in rat at 10 mg/kg, po; format: ADME, organism-based; parameters: dose 10 mg/kg, route oral; conditions: plasma; how it was run: as §2
[13] = Drug level in rat brain at 10 mg/kg, po after 4 hrs; format: ADME, organism-based; parameters: dose 10 mg/kg, route oral; conditions: read-out: Drug uptake; how it was run: as §2
[14] = Ratio of drug level in brain to plasma in rat at 10 mg/kg, po after 4 hrs; format: ADME, organism-based; parameters: dose 10 mg/kg, route oral; conditions: read-out: BPR; how it was run: as §2
[15] = Apparent permeability across human Caco-2 cells from apical to basolateral side; format: ADME, cell-based
How it was run: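 Caco-2 monolayer permeability, apical-to-basolateral Papp in nm/s. The (b to a)/(a to b) ratio was also determined as an efflux measure.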

[16] = tested on: Caco-2; assay: Ratio of permeability across human Caco-2 cells from basolateral to apical side to apical to basolateral side; format: ADME, cell-based
[17] = Distribution coefficient, log D by shake flask method; format: physicochemical; conditions: octanol/water
How it was run: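 log D was measured by the shake-flask method.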

[18] = Ratio of drug level in brain to plasma in po dosed DIO rat after 7 days; format: ADME, organism-based; conditions: read-out: BPR
How it was run: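 Chronic study in DIO rats given 3, 10 or 30 mg/kg orally once daily. A satellite group was sampled on day 1 and day 7 for plasma concentration-time profiles and brain/plasma ratio.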

[19] = Bioavailability in rat at 10 mg/kg, po; format: ADME, organism-based; conditions: in vivo; how it was run: as §2
[20] = target: T1, Melanocortin receptor 4; assay: Antagonist activity at human MC4 receptor expressed in CHO cells assessed as inhibition of alpha-MSH-stimulated cAMP production; format: functional, cell-based
How it was run: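 CHO cells transfected with human MC4R were tested for dose-dependent inhibition of α-MSH-stimulated cAMP accumulation, measured by ELISA. IC50 was derived. Representative experiments were run 2–8 times.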

[21] = target: Melanocyte-stimulating hormone receptor (Homo sapiens, UniProt Q01726); assay: Binding affinity to MC1R
Chain of Melanocyte-stimulating hormone receptor (Q01726 whole entry): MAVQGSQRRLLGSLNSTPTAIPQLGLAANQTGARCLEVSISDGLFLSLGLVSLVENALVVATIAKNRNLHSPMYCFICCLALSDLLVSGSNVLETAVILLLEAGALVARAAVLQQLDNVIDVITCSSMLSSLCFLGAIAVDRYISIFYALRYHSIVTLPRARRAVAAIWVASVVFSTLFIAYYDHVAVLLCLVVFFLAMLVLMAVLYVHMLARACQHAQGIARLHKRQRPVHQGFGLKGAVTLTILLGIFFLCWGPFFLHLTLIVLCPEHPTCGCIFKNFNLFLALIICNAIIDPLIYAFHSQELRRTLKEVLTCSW

T1 sequence (P32245 whole entry): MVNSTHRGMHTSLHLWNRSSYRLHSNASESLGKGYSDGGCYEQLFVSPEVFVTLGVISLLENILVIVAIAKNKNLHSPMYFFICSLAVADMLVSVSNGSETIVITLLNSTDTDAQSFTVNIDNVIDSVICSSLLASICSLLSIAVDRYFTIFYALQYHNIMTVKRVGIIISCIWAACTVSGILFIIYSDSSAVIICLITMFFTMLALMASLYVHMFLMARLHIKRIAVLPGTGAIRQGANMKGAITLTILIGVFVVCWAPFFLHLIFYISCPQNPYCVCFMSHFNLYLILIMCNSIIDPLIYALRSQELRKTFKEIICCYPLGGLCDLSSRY

SMILES	Ki [1]	EC50 [2]	Intrinsic activity [3]	other results
CC(C)[C@H](NC(=O)CCN(C)C)c1cccc(F)c1N1CCN(C(=O)[C@@H]2CN(C(C)C)C[C@H]2c2ccc(Cl)cc2)CC1	5.3 nM	20 nM	103%	–
Cc1ccc(N2CCN(C(=O)[C@@H]3CN(C4CCOCC4)C[C@H]3c3ccc(Cl)cc3)CC2)c([C@@H](NC(=O)CCN(C)C)C(C)C)c1 (stereo in doubt; 13b-1)	1 nM	3.8 nM	–	Ki [4]: 260 nM; Ki [5]: 800 nM; clearance [6]: 129 mL/min/kg; Vd [7]: 80 L/kg; half-life [8]: 7.1 h; AUC [9]: 307 ng·h/mL; Cmax [10]: 14 ng/mL; Tmax [11]: 2.7 h; AUC [12]: 114 ng·h/mL; concentration at 4 h [13]: 19 ng/g; Kp at 4 h [14]: 3; Papp A→B [15]: 0.16 ×10⁻⁶ cm/s; Ratio [16]: 23; logD [17]: 2.6; Kp at 168 h [18]: > 10; bioavailability [19]: 10%
Cc1ccc(N2CCN(C(=O)[C@@H]3CN(C4CCOCC4)C[C@H]3c3ccc(Cl)cc3)CC2)c([C@@H](NC(=O)CCN(C)C)C(C)C)c1 (stereo in doubt; 13b)	1.4 nM	10 nM	–	–
CC(C)[C@H](NC(=O)CCN(C)C)c1cccc(F)c1N1CCN(C(=O)[C@@H]2CN(C(C)C)C[C@H]2c2ccc(C(F)(F)F)c(F)c2)CC1	51 nM	340 nM	47%	–
CC(C)[C@H](NC(=O)CCN(C)C)c1cccc(F)c1N1CCN(C(=O)[C@@H]2CN(C(C)C)C[C@H]2c2ccc(F)c(Cl)c2)CC1	260 nM	410 nM	78%	–
CC(C)[C@H](NC(=O)CCN(C)C)c1cccc(F)c1N1CCN(C(=O)[C@@H]2CN(C(C)C)C[C@H]2c2cccc(Cl)c2)CC1	370 nM	–	–	–
CC(C)[C@H](NC(=O)CCN(C)C)c1cccc(F)c1N1CCN(C(=O)[C@@H]2CN(C(C)C)C[C@H]2c2ccoc2)CC1	850 nM	–	–	–
Cc1ccc(N2CCN(C(=O)[C@@H]3CN(C4CCOCC4)C[C@H]3c3ccc(Cl)cc3)CC2)c([C@@H](N)C(C)C)c1	12 nM	–	36%	–
CC(C)[C@H](NC(=O)CCN(C)C)c1cccc(F)c1N1CCN(C(=O)[C@@H]2CN(C(C)C)C[C@H]2c2cc(F)ccc2F)CC1	2050 nM	–	–	–
Cc1cccc([C@@H]2CN(C(C)C)C[C@H]2C(=O)N2CCN(c3c(F)cccc3[C@@H](NC(=O)CCN(C)C)C(C)C)CC2)c1	470 nM	–	–	–
Cc1ccc(N2CCN(C(=O)[C@H]3CN(C4CCOCC4)C[C@@H]3c3ccc(Cl)cc3)CC2)c([C@@H](NC(=O)CCN(C)C)C(C)C)c1	4.7 nM	–	10%	IC50 [20]: 64 nM; Ki [21]: 120 nM; Ki [4]: 1300 nM; Ki [5]: 530 nM; clearance [6]: 82 mL/min/kg; Vd [7]: 75 L/kg; half-life [8]: 11 h; AUC [9]: 455 ng·h/mL; Cmax [10]: 17 ng/mL; Tmax [11]: 2 h; AUC [12]: 161 ng·h/mL; concentration at 4 h [13]: 18 ng/g; Kp at 4 h [14]: 1; bioavailability [19]: 14%
Cc1ccc(N2CCN(C(=O)[C@@H]3CN(C4CCOCC4)C[C@H]3c3ccc(Cl)cc3)CC2)c([C@@H](NC(=O)CCN)C(C)C)c1	2.2 nM	6 nM	107%	–
CC(=O)N1C[C@@H](C(=O)N2CCN(c3ccc(C)cc3[C@@H](NC(=O)CCN(C)C)C(C)C)CC2)[C@H](c2ccc(Cl)cc2)C1	7.6 nM	44 nM	100%	–
CC(C)[C@H](NC(=O)CCN(C)C)c1cccc(F)c1N1CCN(C(=O)[C@@H]2CN(C(C)C)C[C@H]2c2cccc(F)c2)CC1	560 nM	–	–	–
Cc1ccc(N2CCN(C(=O)[C@@H]3CN(C4CCOCC4)C[C@H]3c3ccc(Cl)cc3)CC2)c([C@@H](NC(=O)CN)C(C)C)c1	2 nM	9.1 nM	114%	–
CNCC(=O)N[C@H](c1cc(C)ccc1N1CCN(C(=O)[C@@H]2CN(C3CCOCC3)C[C@H]2c2ccc(Cl)cc2)CC1)C(C)C	2.1 nM	19 nM	84%	–
